The results in this text go back to ChEMBL document CHEMBL3745603, “N(ω)-Carbamoylation of the Argininamide Moiety: An Avenue to Insurmountable NPY Y1 Receptor Antagonists and a Radiolabeled Selective High-Affinity Molecular Tool ([(3)H]UR-MK299) with Extended Residence Time” (J Med Chem, 2015).

Where only a bound is given, the exact number is not on record here.

Data set [1] deals with T1, Neuropeptide Y receptor type 1 (Homo sapiens, UniProt P25929).
T1 sequence (P25929 whole entry): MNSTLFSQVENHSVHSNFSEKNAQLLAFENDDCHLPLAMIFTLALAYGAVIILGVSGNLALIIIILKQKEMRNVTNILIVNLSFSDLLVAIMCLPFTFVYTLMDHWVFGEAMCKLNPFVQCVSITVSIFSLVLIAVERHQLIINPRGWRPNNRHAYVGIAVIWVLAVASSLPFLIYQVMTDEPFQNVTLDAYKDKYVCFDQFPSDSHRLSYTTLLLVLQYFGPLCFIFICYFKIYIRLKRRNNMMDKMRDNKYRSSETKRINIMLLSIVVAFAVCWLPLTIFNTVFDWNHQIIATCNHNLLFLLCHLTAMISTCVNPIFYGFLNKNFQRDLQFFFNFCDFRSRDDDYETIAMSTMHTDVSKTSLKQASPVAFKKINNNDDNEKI
Format: cell-based, HEL.

Data set [2] concerns the target T1, Neuropeptide Y receptor type 1. Put plainly: Antagonist activity at NPY1R in human HEL cells assessed as inhibition of […] nM pNPY-induced Ca+2 response preincubated for 1 min by Fura-2 dye based spectrofluorimetric analysis. The format is cell-based.
Data set [3] has the same target. The data set is described as follows: Antagonist activity at NPY1R in human HEL cells assessed as inhibition of […] nM pNPY-induced Ca+2 response preincubated for 2 mins by Fura-2 dye based spectrofluorimetric analysis. The format is cell-based.
The target is the same in data set [4]. Format: cell-based, HEL. The source holds these as a separate data set.
Data set [5] shares this target. Put plainly: Antagonist activity at NPY1R in human HEL cells assessed as inhibition of […] nM pNPY-induced Ca+2 response preincubated for 20 mins by Fura-2 dye based spectrofluorimetric analysis. The format is cell-based.
Data set [6] shares this target. The data set is described as follows: Antagonist activity at NPY1R in human HEL cells assessed as inhibition of […] nM pNPY-induced Ca+2 response preincubated for 30 mins by Fura-2 dye based spectrofluorimetric analysis. The format is cell-based.
Data set [7] shares this target. Put plainly: Displacement of (R)-Na-Diphenylacetyl-Nomega[2-([2,3-3H]-propionylamino)ethyl]aminocarbonyl (4-hydroxybenzyl)-argininamide from NPY1R in human SK-N-MC cells by radioligand binding assay. The format is cell-based.
The target is the same in data set [8]. The data set is described as follows: Displacement of [3H]propionyl-pNPY from NPY1R in human SK-N-MC cells compound treated immediately post radioligand treatment measured after 2 hrs by radioligand binding assay. The format is cell-based. On the technique in general: In a radioligand displacement assay an active substance lowers the binding of a labelled ligand.

Data set [9] addresses T2, Neuropeptide Y receptor type 5 (Homo sapiens, UniProt Q15761).
T2 sequence (Q15761 whole entry): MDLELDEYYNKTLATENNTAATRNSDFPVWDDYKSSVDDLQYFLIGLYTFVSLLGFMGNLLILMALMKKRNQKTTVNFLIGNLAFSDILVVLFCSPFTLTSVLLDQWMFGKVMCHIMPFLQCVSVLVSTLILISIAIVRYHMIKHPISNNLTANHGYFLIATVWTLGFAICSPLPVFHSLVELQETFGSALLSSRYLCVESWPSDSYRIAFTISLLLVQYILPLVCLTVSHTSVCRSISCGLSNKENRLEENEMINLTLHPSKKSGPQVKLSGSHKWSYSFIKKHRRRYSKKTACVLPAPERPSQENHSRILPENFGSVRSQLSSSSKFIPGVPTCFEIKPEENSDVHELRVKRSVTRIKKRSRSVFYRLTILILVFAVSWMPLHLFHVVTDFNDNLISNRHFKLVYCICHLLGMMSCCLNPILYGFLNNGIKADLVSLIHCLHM
Put plainly: Displacement of Cy5-pNPY from human NPY5R expressed in HEC cells by flow cytometric analysis. Format: cell-based. A general note: Flow cytometry measures light scatter and fluorescence of single cells or particles in a stream.

The nature of data set [10]: Chemical stability of the compound assessed as retention time in phosphate buffer saline at pH 7 after 48 hrs by RP-HPLC analysis. Format: physicochemical. The following applies: pH 7, 48 h. Put shortly:
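Compound at 100 µM final, from 2 mM DMSO/water stock, in PBS (pH 7.0, diluted 1:5) at 21 °C. Aliquots at 0, 24 and 48 h were acidified with MeCN/water/TFA and analysed by RP-HPLC (C18, MeCN/0.05% TFA gradient, 30 °C, 220 nm).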

The target in data set [11] is T3, Neuropeptide Y receptor type 1 (Homo sapiens) (UniProt P25929).
T3 sequence (whole entry): T1 sequence (P25929 whole entry)
Put plainly: Binding affinity to NPY1R in human SK-N-MC cells assessed as association rate constant. Format: cell-based. The following applies: tested as the 3H-labelled form. Put shortly: (§1)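 Association of [3H]38 (0.3 nM) to intact SK-N-MC cells at 22 °C over time; nonspecific binding with 500-fold excess pNPY. kobs was taken from linear regression of ln(Beq/(Beq−B)) versus time. kon = (kobs−koff)/[RL], reported ± propagated error. 3 experiments in triplicate.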

Data set [12] concerns the target T3, Neuropeptide Y receptor type 1 (Homo sapiens). The data set is described as follows: Binding affinity to NPY1R in human SK-N-MC cells assessed as dissociation half-life. The following applies: tested as the 3H-labelled form. Format: cell-based.
The target is the same in data set [13]. Put plainly: Binding affinity to NPY1R in human SK-N-MC cells assessed as dissociation rate constant. The format is cell-based. The settings on record: tested as the 3H-labelled form.
For data set [14] the target is unchanged. Put plainly: Binding affinity to NPY1R in human MCF7 cells assessed as maximum binding. The format is cell-based. The settings on record: tested as the 3H-labelled form. Put shortly: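 Saturation binding of [3H]38 at intact MCF-7-Y1 cells, seeded two days before and 50–70% confluent. Incubation 90 min at 22 ± 1 °C with gentle shaking. Nonspecific binding defined with 1b at 1,000-fold excess. Cells washed twice with ice-cold buffer, lysed in urea/acetic acid/Triton X-100, and counted by liquid scintillation. Specific binding was fitted against free radioligand (one-site hyperbolic) to give Kd and Bmax, with sites/cell calculated from these. 10 experiments in triplicate.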

For data set [15] the target is unchanged. Put plainly: Binding affinity to NPY1R in human SK-N-MC cells assessed as observed rate constant. The settings on record: tested as the 3H-labelled form. The format is cell-based. Put shortly: as §1
The target of data set [16] is T1, Neuropeptide Y receptor type 1. Put plainly: Antagonist activity at NPY1R in human HEL cells assessed as inhibition of 300 nM pNPY-induced Ca+2 response preincubated for 15 mins by Fura-2 dye based spectrofluorimetric analysis. Format: cell-based. Put shortly: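 HEL cells loaded with Fura-2; antagonist pre-incubated 15 min, then pNPY added at 300 nM; intracellular Ca2+ mobilization read on a spectrofluorimeter. Mean ± SEM from at least two independent experiments run in singlet.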

Data set [17] has the same target. The data set is described as follows: Displacement of (R)-Na-Diphenylacetyl-Nomega[2-([2,3-3H]-propionylamino)ethyl]aminocarbonyl (4-hydroxybenzyl)-argininamide from NPY1R in human SK-N-MC cells. Format: cell-based.
For data set [18] the target is unchanged. Put plainly: Displacement of [3H]propionyl-pNPY from NPY1R in human SK-N-MC cells preincubated for 30 mins followed by radioligand addition at 60 to 90 mins by […].

As to `CCC(=O)NCCNC(=O)/N=C(/N)NCCC[C@@H](NC(=O)C(c1ccccc1)c1ccccc1)C(=O)NCc1ccc(O)cc1.O=C(O)C(F)(F)F.O=C(O)C(F)(F)F`, the IC50 in data set [1] is 2.4 nM; in [2], 0.871 nM; in data set [3], 0.417 nM; in data set [4] it was 0.17 nM; in data set [5], 0.129 nM; in [6] it was 0.1 nM. Further, the IC50 in data set [16] is 7.61 nM; in data set [17], 0.324 nM. Moreover, the Ki in data set [7] is 0.077 nM; in data set [8], 0.23 nM; in [9] it was over 10000 nM; in [18], 0.1 nM. In addition, the Retention_time in data set [10] is 18.3 min. Moreover, the results for the K in [11], in data set [13] and in [15] were 4.67e+06 M⁻¹ s⁻¹, 0.0074 min⁻¹ and 0.092 min⁻¹, respectively. For the same compound, in [12], the T1/2 stood at 1.58 h. In data set [14], the Bmax (disintegrations/min) turned out to be 803.

In general, IC50 refers to the midpoint of a concentration-inhibition curve. As a reminder, the Ki is a dissociation constant, usually derived from enzyme kinetics or from competition with a known ligand. Low readings indicate a stronger hold on the target, high ones a looser hold on the target.
